# Activity calls are given as the source filed them. The rule behind the calls is not given here.
# Assays:
# [1] = Effect on wound healing activity in non-diabetic adult human primary fibroblasts assessed as upregulation of RANTES protein levels at 1.96 uM after 24 hrs by bead-based suspension array analysis; format: functional; settings: Fibroblast
# [2] = system: Keratinocyte; assay: Effect on chemokines related gene expression in non-diabetic young human primary keratinocytes assessed as CXCL10 mRNA levels at 1.96 uM after 6 hrs by qPCR analysis; format: functional
# Procedure, shortened: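 Primary human keratinocytes (nondiabetic young or adult, diabetic adult donors) were exposed to compound for 6 h, with 0.1% DMSO as solvent control. Total RNA came from 400 000 cells per sample and was assayed on a Fluidigm Biomark high-throughput qPCR chip. Results are fold change vs solvent control, from 2−4 independent experiments on two donors per group, with SD. Groups were compared by one-way ANOVA with Bonferroni post-test.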
# [3] = system: Keratinocyte; assay: Effect on chemokines related gene expression in diabetic adult human primary keratinocytes assessed as CXCL10 mRNA levels at 1.96 uM after 6 hrs by qPCR analysis; format: functional
# [4] = system: Keratinocyte; assay: Effect on chemokines related gene expression in diabetic adult human primary keratinocytes assessed as IL8 mRNA levels at 1.96 uM after 6 hrs by qPCR analysis; format: functional
# [5] = system: Keratinocyte; assay: Effect on pro-inflammatory related gene expression in non-diabetic young human primary keratinocytes assessed as IL1R1 mRNA levels at 9.81 uM after 6 hrs by qPCR analysis; format: functional
# [6] = system: Keratinocyte; assay: Effect on transcription factor related gene expression in non-diabetic young human primary keratinocytes assessed as JUN mRNA levels at 9.81 uM after 6 hrs by qPCR analysis; format: functional
# [7] = system: Keratinocyte; assay: Effect on MMP1 mRNA expression levels in non-diabetic young human primary keratinocytes at 9.81 uM after 6 hrs by qPCR analysis; format: functional
# Procedure, shortened: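 Primary keratinocytes from nondiabetic young and adult and diabetic adult donors; 400 000 cells per sample, 6 h exposure at 1.96 or 9.81 μM. RNA extracted and read on a high-throughput qPCR chip. Results are fold change versus 0.1% DMSO solvent control from 5−7 independent experiments over two donors per group, SD, one-way ANOVA with Bonferroni post-test.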
# [8] = system: Keratinocyte; assay: Effect on cellular connection related gene expression in diabetic adult human primary keratinocytes assessed as CLDN4 mRNA levels at 9.81 uM after 6 hrs by qPCR analysis; format: functional
# [9] = system: Keratinocyte; assay: Effect on pro-inflammatory related gene expression in diabetic adult human primary keratinocytes assessed as TNF mRNA levels at 9.81 uM after 6 hrs by qPCR analysis; format: functional
# [10] = system: Keratinocyte; assay: Effect on chemokines related gene expression in diabetic adult human primary keratinocytes assessed as IL8 mRNA levels at 9.81 uM after 6 hrs by qPCR analysis; format: functional
# [11] = system: Fibroblast; assay: Effect on pro-inflammatory related gene expression in non-diabetic young human primary fibroblasts assessed as IL1B mRNA levels at 1.96 uM after 6 hrs by qPCR analysis; format: functional
# [12] = system: Fibroblast; assay: Effect on growth factor related gene expression in non-diabetic adult human primary fibroblasts assessed as VEGFA mRNA levels at 1.96 uM after 6 hrs by qPCR analysis; format: functional
# Procedure, shortened: (§1)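 Primary human dermal fibroblasts (young or adult nondiabetic, adult diabetic donor) were treated for 6 h against a 0.1% DMSO solvent control. RNA from 320 000 cells per sample was measured by Fluidigm Biomark high-throughput qPCR. Values are fold change relative to solvent control, from four independent experiments, with SD. One-way ANOVA with Bonferroni post-test was applied.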
# [13] = system: Fibroblast; assay: Effect on chemokines related gene expression in non-diabetic adult human primary fibroblasts assessed as WDR26 mRNA levels at 9.81 uM after 6 hrs by qPCR analysis; format: functional
# [14] = system: Fibroblast; assay: Effect on chemokines related gene expression in non-diabetic young human primary fibroblasts assessed as WDR26 mRNA levels at 9.81 uM after 6 hrs by qPCR analysis; format: functional; procedure, shortened: as §1
# [15] = system: Fibroblast; assay: Effect on pro-inflammatory related gene expression in non-diabetic young human primary fibroblasts assessed as IL1R1 mRNA levels at 9.81 uM after 6 hrs by qPCR analysis; format: functional
# [16] = system: Fibroblast; assay: Effect on growth factor related gene expression in non-diabetic young human primary fibroblasts assessed as VEGFA mRNA levels at 9.81 uM after 6 hrs by qPCR analysis; format: functional; procedure, shortened: as §1
# [17] = system: Fibroblast; assay: Effect on antioxidant related gene expression in diabetic adult human primary fibroblasts assessed as SOD2 mRNA levels at 9.81 uM after 6 hrs by qPCR analysis; format: functional
# [18] = system: Fibroblast; assay: Effect on antioxidant related gene expression in non-diabetic adult human primary fibroblasts assessed as NFE2L2 mRNA levels at 1.96 uM after 6 hrs by qPCR analysis; format: functional
# [19] = system: Fibroblast; assay: Effect on adhesion molecules related gene expression in non-diabetic adult human primary fibroblasts assessed as ICAM1 mRNA levels at 9.81 uM after 6 hrs by qPCR analysis; format: functional
# Procedure, shortened: (§2)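 Dermal fibroblasts from nondiabetic adult and diabetic adult donors, exposed for 6 h at 1.96 or 9.81 μM. ICAM-1 and VCAM-1 mRNA measured by standard qRT-PCR, n = 3. Fold change versus 0.1% DMSO control, SD, one-way ANOVA with Bonferroni post-test.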
# [20] = system: Fibroblast; assay: Effect on adhesion molecules related gene expression in diabetic adult human primary fibroblasts assessed as ICAM1 mRNA levels at 9.81 uM after 6 hrs by qPCR analysis; format: functional; procedure, shortened: as §2
# [21] = Effect on wound healing activity in non-diabetic adult human primary keratinocytes assessed as upregulation of MIF protein levels at 1.96 uM after 24 hrs by bead-based suspension array analysis; format: functional; settings: Keratinocyte
# [22] = Effect on wound healing activity in diabetic adult human primary keratinocytes assessed as upregulation of TNFalpha protein levels at 1.96 uM after 24 hrs by bead-based suspension array analysis; format: functional; settings: Keratinocyte
# [23] = Effect on wound healing activity in non-diabetic adult human primary fibroblasts assessed as upregulation of MIF protein levels at 1.96 uM after 24 hrs by bead-based suspension array analysis; format: functional; settings: Fibroblast
# [24] = Effect on wound healing activity in non-diabetic adult human primary fibroblasts assessed as upregulation of soluble TNFR1 protein levels at 1.96 uM after 24 hrs by bead-based suspension array analysis; format: functional; settings: Fibroblast
# [25] = system: Keratinocyte; assay: Effect on actin cytoskeleton in human diabetic primary keratinocytes assessed as formation of cellular protrusions at 10 nM after 2 hrs by rhodamine phalloidin-staining based fluorescence microscopic analysis; format: functional
# Procedure, shortened: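 Subconfluent cells on glass coverslips, collagen type I coated for fibroblasts; keratinocytes starved 2 days before stimulation. Exposure 2 h, then rhodamine-phalloidin staining (1:25 in PBS) and fluorescence microscopy. Controls were DMSO as solvent and PDGF (fibroblasts) or CNF1 (keratinocytes). Where used, p38-MAPK inhibitor LN 950 (100 nM) was added 30 min beforehand.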
# [26] = target: Cell division control protein 42 homolog (Homo sapiens) (UniProt P60953); assay: Activation of Cdc42 in human diabetic primary keratinocytes at 10 nM after 20 mins by immunoblot method
# Procedure, shortened: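 Keratinocytes from a diabetic adult donor; incubation 3 h for RhoA, 20 min for Cdc42 and Rac1. Lysates made in glycerol/Tris pH 7.4/NaCl/NP-40/MgCl2/PMSF buffer, spun at 4 °C. Active GTP-bound form pulled down on glutathione-sepharose with GST-Rhotekin (RhoA) or GST-PAK (Cdc42, Rac1) for 1 h at 4 °C. Total and pulled-down protein read by immunoblot with ECL; n = 3.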
# Chain of Cell division control protein 42 homolog (Homo sapiens) (P60953 whole entry, looked up): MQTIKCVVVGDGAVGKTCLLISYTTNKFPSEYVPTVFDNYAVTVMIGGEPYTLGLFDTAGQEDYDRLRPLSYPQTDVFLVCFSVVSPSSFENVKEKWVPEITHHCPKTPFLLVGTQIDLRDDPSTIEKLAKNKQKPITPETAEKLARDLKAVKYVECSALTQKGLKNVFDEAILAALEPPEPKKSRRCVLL
structure (smiles),measurement,setting,value
C=C(C)[C@@H]1CC[C@]2(CO)CC[C@]3(C)[C@H](CC[C@@H]4[C@@]5(C)CC[C@H](O)C(C)(C)[C@@H]5CC[C@]43C)[C@@H]12 [BETULIN],Activity,[1],Active
same,fold change (FC),[2],1.9
same,fold change (FC),[3],6
same,fold change (FC),[4],16.5
same,fold change (FC),[5],1
same,fold change (FC),[6],1.8
same,fold change (FC),[7],1
same,fold change (FC),[8],2.1
same,fold change (FC),[9],13
same,fold change (FC),[10],56
same,fold change (FC),[11],3.3
same,fold change (FC),[12],1.4
same,fold change (FC),[13],1.3
same,fold change (FC),[14],1.4
same,fold change (FC),[15],3.9
same,fold change (FC),[16],2
same,fold change (FC),[17],1.1
same,fold change (FC),[18],1.3
same,fold change (FC),[19],152
same,fold change (FC),[20],2.3
same,Activity,[21],Active
same,Activity,[22],Active
same,Activity,[23],Active
same,Activity,[24],Active
same,Activity,[25],Active
same,Activity,[26],Active

# — ChEMBL document CHEMBL3853270, “Influence of Birch Bark Triterpenes on Keratinocytes and Fibroblasts from Diabetic and Nondiabetic Donors” (2016)
